Assay results: ChEMBL document CHEMBL3286129, “Optimization of peptidomimetic boronates bearing a P3 bicyclic scaffold as proteasome inhibitors” (Eur J Med Chem, 2014)
Active and inactive are the calls of the source. The calls are words filed in the database; no cut-off is given here.

Assays:
[1] = target: T1, Proteasome Macropain subunit MB1 (Homo sapiens, UniProt P28074); test: Inhibition of chymotrypsin-like activity of 20S proteasome in human erythrocytes using Suc-Leu-Leu-Val-Tyr-AMC as substrate by fluorescence assay; settings: read-out: Ki
T1 sequence (P28074 whole entry): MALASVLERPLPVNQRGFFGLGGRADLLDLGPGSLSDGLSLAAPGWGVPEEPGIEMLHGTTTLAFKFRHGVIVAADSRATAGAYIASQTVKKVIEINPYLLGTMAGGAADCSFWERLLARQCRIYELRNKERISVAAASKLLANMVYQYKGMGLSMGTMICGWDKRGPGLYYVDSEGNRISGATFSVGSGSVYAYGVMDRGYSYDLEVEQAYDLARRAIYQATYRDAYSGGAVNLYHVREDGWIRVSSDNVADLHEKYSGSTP

Chymotrypsinogen A = Chymotrypsinogen A (Bos taurus, UniProt P00766); test: Inhibition of bovine pancreatic alpha-chymotrypsin using Suc-Leu-Leu-Val-Tyr-AMC as substrate by fluorescence assay
Summary of the method: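 Enzyme incubated at 20 °C in 50 mM Tris pH 8.0, 100 mM NaCl, 5 mM EDTA, 7.5% DMSO with varied inhibitor concentrations. Substrate hydrolysis followed for 10 min. Ki from progress curves; mean of three determinations.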

Proteasome component C5 = target: T2, Proteasome component C5 (Homo sapiens, UniProt P20618); test: Inhibition of PGPH-like activity of 20S proteasome in human erythrocytes using Z-Leu-Leu-Glu-AMC as substrate by fluorescence assay
T2 sequence (P20618 whole entry): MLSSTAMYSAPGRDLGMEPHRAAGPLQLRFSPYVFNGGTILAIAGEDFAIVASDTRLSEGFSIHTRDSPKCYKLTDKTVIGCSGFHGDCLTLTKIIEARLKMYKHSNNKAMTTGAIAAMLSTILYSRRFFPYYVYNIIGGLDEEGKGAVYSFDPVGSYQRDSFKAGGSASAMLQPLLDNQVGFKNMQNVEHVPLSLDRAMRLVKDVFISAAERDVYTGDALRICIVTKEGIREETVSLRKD
Summary of the method: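 Human 20S proteasome 0.004 mg/mL, 30 °C, 50 mM Tris pH 7.5 with 25 mM KCl, 10 mM NaCl, 1 mM MgCl2, 0.03% SDS, 5% DMSO. Ki from 4-parameter IC50 fit of progress curves, corrected to zero substrate via Km. Mean of three.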

[2] = target: Proteasome Macropain subunit (Homo sapiens) (UniProt P49721); test: Inhibition of trypsin-like activity of 20S proteasome in human erythrocytes using Boc-Leu-Arg-Arg-AMC as substrate by fluorescence assay; type: cell-based
Sequence of Proteasome Macropain subunit (Homo sapiens) (P49721 whole entry): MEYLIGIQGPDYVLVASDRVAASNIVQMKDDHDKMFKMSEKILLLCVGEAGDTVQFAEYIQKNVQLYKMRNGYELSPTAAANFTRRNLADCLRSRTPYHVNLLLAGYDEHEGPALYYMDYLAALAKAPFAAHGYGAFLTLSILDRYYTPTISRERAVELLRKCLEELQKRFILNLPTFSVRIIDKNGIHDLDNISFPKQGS
Summary of the method: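 Human 20S proteasome 0.0025 mg/mL at 30 °C in 50 mM Tris pH 7.4, 50 mM NaCl, 0.5 mM EDTA, 0.03% SDS, 7.5% DMSO. Varied inhibitor concentrations; AMC release monitored continuously for 10 min, ex 380/em 460 nm. Ki derived from progress-curve IC50 fit.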

[3] = Cytotoxicity against human ovarian cancer cells assessed as cell growth at 10 uM relative to control; type: functional; settings: Cancer cell lines, read-out: Activity
Summary of the method: (§1)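 Single-concentration screen against a panel of human cancer cell lines. Each value is the mean percent growth across the cell lines of that tumour subpanel.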

[4] = Cytotoxicity against human renal cancer cells assessed as cell growth at 10 uM relative to control; type: functional; settings: Cancer cell lines, read-out: Activity; summary of the method: as §1
[5] = Cytotoxicity against human NSCLC cells assessed as cell growth at 10 uM relative to control; type: functional; settings: read-out: Activity; summary of the method: as §1
[6] = Cytotoxicity against human colon cancer cells assessed as cell growth at 10 uM relative to control; type: functional; settings: Cancer cell lines, read-out: Activity; summary of the method: as §1
[7] = Cytotoxicity against human CNSC cells assessed as cell growth at 10 uM relative to control; type: functional; settings: read-out: Activity; summary of the method: as §1
[8] = Cytotoxicity against human melanoma cells assessed as cell growth at 10 uM relative to control; type: functional; settings: read-out: Activity; summary of the method: as §1
[9] = Cytotoxicity against human leukemia cells assessed as cell growth at 10 uM relative to control; type: functional; settings: read-out: Activity; summary of the method: as §1
[10] = Cytotoxicity against human prostate cancer cells assessed as cell growth at 10 uM relative to control; type: functional; settings: Cancer cell lines, read-out: Activity; summary of the method: as §1
[11] = Cytotoxicity against human breast cancer cells assessed as cell growth at 10 uM relative to control; type: functional; settings: Cancer cell lines, read-out: Activity; summary of the method: as §1

Structure (SMILES) | Ki [1] | Ki (Chymotrypsinogen A) | Ki (Proteasome component C5) | inhibition [2] | growth at 10 µM [3] | growth at 10 µM [4] | growth at 10 µM [5] | growth at 10 µM [6] | growth at 10 µM [7] | growth at 10 µM [8] | growth at 10 µM [9] | growth at 10 µM [10] | growth at 10 µM [11]
CC(C)CCNC(=O)Cn1ccc2ccc(Br)cc2c1=O | 2.34 µM | Not Active | Not Active | inactive | – | – | – | – | – | – | – | – | –
CC(C)CCNC(=O)CCn1ccc2ncccc2c1=O | 4.57 µM | – | Not Active | inactive | – | – | – | – | – | – | – | – | –
CC(C)CCNC(=O)Cn1ccc2ccccc2c1=O | – | – | – | inactive | 104% | 97.4% | 97.2% | 100% | 102% | 104% | 99.5% | 101% | 103%
